The target in assay [1] is T1, Thymidylate synthase (Homo sapiens, UniProt P04818). The assay is described as follows: Inhibition of human thymidylate synthase at 600 uM concentration of 5,10-CH2-H4PteGlu. Put shortly: (§1)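 TS purified ~1350-fold (specific activity 17.4 units/mg) from human acute myeloblastic leukemia cell pellet; tritium-release assay with [5-3H]dUMP, started by enzyme addition, 45 or 60 min incubation. Ki from varying dUMP, 5,10-CH2-H4PteGlu or 5,10-CH2-H4PteGlu5 at several fixed inhibitor levels; fixed cosubstrate 28 µM dUMP or 600 µM CH2-H4PteGlu (40 µM pentaglutamate); duplicate/triplicate, repeated.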
Target sequence in this assay (P04818 whole entry): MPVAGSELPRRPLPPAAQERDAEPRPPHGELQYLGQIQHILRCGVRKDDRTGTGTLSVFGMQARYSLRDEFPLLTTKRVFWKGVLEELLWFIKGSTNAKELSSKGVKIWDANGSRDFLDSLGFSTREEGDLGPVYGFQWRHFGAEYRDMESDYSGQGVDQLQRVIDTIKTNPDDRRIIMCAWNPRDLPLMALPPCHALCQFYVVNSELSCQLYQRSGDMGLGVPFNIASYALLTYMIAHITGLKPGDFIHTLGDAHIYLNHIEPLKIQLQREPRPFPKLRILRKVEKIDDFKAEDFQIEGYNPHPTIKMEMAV

For assay [2], the target named is T1, Thymidylate synthase. The assay is described as follows: Competitive inhibition of the human thymidylate synthase at 600 uM as Ki(slope) of 5,10-CH2-H4PteGlu. The settings on record: in the assay text read “28 uM dUMP” for “600 uM”. The procedure, abridged:
as §1
Target sequence in this assay (P04818 whole entry): as above

In assay [3] the target is T1, Thymidylate synthase. Put plainly: Mixed inhibition of the human thymidylate synthase at 28 uM of 5,10-CH2-H4PteGlu5. The procedure, abridged: as §1
Target sequence in this assay (P04818 2-313 limits assumed): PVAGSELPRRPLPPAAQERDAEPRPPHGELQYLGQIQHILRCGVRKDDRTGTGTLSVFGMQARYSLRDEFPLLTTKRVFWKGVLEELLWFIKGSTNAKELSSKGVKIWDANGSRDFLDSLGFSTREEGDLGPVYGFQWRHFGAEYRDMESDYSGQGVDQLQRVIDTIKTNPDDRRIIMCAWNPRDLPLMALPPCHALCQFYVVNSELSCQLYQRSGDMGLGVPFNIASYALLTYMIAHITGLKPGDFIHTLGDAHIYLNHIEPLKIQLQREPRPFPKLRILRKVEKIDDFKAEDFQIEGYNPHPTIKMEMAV
Assay [4] has as its target T1, Thymidylate synthase. Put plainly: Inhibition of human thymidylate synthase at 40 uM concentration of 5,10-CH2-H4PteGlu5. Put shortly: as §1
Target sequence in this assay (P04818 whole entry): as the sequence (P04818 whole entry) above
The target in assay [5] is T1, Thymidylate synthase. Put plainly: Competitive inhibition of the human thymidylate synthase at 600 uM of 5,10-CH2-H4PteGlu.
Target sequence in this assay (P04818 whole entry): as above
Assay [6] concerns the target T1, Thymidylate synthase. The assay is described as follows: Competitive inhibition of the human thymidylate synthase at 28 uM as Ki(slope) of 5,10-CH2-H4PteGlu. The procedure, abridged: as §1
Target sequence in this assay (P04818 whole entry): as above

Broadly, the IC50 is the concentration at which inhibition is half-maximal. Lower therefore signals greater potency. The term Ki denotes a measure of affinity in units of concentration, obtained from inhibition or displacement. Read a high Ki as lower affinity. With `Nc1nc(O)c2c(n1)CCC(CNc1ccc(C(=O)NC(CCC(=O)O)C(=O)O)cc1)N2Cc1cn([C@H]2C[C@H](O)[C@@H](COP(=O)(O)O)O2)c(=O)[nH]c1=O` (stereo partly drawn), the half-maximal inhibitory concentration (IC50) is 390 nM on Thymidylate synthase [1] and 200 nM at Thymidylate synthase [4]. Further, the inhibition constant (Ki) at Thymidylate synthase [2] is 85 nM; at Thymidylate synthase [5], 27 nM. This molecule had a Kii on Thymidylate synthase [3] of 0.11 µM. Besides, the Kis at Thymidylate synthase [3] stood at 0.33 µM.

As for `Cc1nc(N)nc(O)c1N(CCNc1ccc(C(=O)NC(CCC(=O)O)C(=O)O)cc1)Cc1cn([C@H]2C[C@H](O)[C@@H](COP(=O)(O)O)O2)c(=O)[nH]c1=O` (stereo partly drawn), the figures for the half-maximal inhibitory concentration (IC50) at Thymidylate synthase [1] and on Thymidylate synthase [4] were 7300 nM and 1180 nM, respectively.

As to `Cc1nc(N)nc(O)c1N(CCN(C)c1ccc(C(=O)NC(CCC(=O)O)C(=O)O)cc1)Cc1cn([C@H]2C[C@H](O)[C@@H](COP(=O)(O)O)O2)c(=O)[nH]c1=O` (stereo partly drawn), the half-inhibitory concentration (IC50) on Thymidylate synthase [1] amounted to 1000 nM. This molecule registered a Ki on Thymidylate synthase [6] of 230 nM. In addition, at Thymidylate synthase [3], the Kii was determined as 0.2 µM and the Kis came out at 1.19 µM. 350 nM corresponded to half-maximal inhibition against Thymidylate synthase [4] (IC50).

The values above are taken from ChEMBL document CHEMBL1124003, “A pyrimidine-based "flexible" bisubstrate analogue inhibitor of human thymidylate synthase” (J Med Chem, 1988).
